Measured values taken from article PMC4929832 (Nature, 2016).
pEC50, pIC50: −log10 of the molar value. Read-outs that look alike come from different tables or passages of the source.

Legend:
[1] = target: PAK4 (Homo sapiens, UniProt O96013); experiment: kinase panel; assay type: biochemical
[2] = target: ROCK1 (Homo sapiens, UniProt Q13464); experiment: kinase panel; assay type: biochemical
[3] = target: ROCK2 (Homo sapiens, UniProt O75116); experiment: kinase panel; assay type: biochemical
[4] = target: MARK1 (Homo sapiens, UniProt Q9P0L2); experiment: kinase panel; assay type: biochemical
[5] = target: GRK7 (Homo sapiens, UniProt Q8WTQ7); experiment: kinase panel; assay type: biochemical
[6] = target: MARK3 (Homo sapiens, UniProt P27448); experiment: kinase panel; assay type: biochemical
[7] = target: PDK1 (Homo sapiens, UniProt O15530); experiment: kinase panel; assay type: biochemical
[8] = target: AMP-A1B1G1 (Homo sapiens, UniProt Q13131); experiment: kinase panel; assay type: biochemical
[9] = target: ARG (Homo sapiens, UniProt P42684); experiment: kinase panel; assay type: biochemical
[10] = target: MELK (Homo sapiens, UniProt Q14680); experiment: kinase panel; assay type: biochemical
Chain of MELK (Q14680 whole entry): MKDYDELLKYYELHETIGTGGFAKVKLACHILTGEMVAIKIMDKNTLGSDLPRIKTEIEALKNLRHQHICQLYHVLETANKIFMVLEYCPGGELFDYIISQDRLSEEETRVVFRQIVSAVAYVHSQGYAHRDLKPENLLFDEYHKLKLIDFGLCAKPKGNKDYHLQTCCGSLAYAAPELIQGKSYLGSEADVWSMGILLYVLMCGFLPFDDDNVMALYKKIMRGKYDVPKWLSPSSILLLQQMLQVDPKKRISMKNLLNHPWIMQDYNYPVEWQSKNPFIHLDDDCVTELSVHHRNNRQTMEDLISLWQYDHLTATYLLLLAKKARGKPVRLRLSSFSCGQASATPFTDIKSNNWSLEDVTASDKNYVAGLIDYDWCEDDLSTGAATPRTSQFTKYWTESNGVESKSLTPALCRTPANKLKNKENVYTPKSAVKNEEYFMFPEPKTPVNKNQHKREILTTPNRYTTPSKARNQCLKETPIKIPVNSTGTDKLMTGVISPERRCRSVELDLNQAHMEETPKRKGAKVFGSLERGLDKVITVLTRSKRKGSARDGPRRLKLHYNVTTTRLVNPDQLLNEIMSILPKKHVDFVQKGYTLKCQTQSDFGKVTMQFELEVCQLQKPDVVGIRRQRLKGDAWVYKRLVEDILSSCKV

[11] = target: HIPK3 (Homo sapiens, UniProt Q9H422); experiment: kinase panel; assay type: biochemical
[12] = target: MRCK-ALPHA (Homo sapiens, UniProt Q5VT25); experiment: kinase panel; assay type: biochemical
[13] = target: DYRK4 (Homo sapiens, UniProt Q9NR20); experiment: kinase panel; assay type: biochemical
Chain of DYRK4 (Q9NR20 whole entry): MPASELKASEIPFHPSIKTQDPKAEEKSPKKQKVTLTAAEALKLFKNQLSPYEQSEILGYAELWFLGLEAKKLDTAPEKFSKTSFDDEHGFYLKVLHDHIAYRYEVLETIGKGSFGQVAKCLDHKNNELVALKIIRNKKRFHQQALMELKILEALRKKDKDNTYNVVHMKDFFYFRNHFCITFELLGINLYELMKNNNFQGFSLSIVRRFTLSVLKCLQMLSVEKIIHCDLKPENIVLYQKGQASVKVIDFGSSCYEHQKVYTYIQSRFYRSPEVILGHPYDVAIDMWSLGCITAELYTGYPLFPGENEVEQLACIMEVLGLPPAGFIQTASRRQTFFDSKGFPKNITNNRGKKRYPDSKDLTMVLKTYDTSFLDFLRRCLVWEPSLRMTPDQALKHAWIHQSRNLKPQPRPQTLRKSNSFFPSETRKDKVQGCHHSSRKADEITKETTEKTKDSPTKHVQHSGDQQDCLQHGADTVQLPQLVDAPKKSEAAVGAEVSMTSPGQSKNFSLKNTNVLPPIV

[14] = target: TAK1-TAB1 (Homo sapiens, UniProt O43318); experiment: kinase panel; assay type: biochemical
[15] = target: EPH-A4 (Homo sapiens, UniProt P54764); experiment: kinase panel; assay type: biochemical
[16] = target: JAK1 (Homo sapiens, UniProt P23458); experiment: kinase panel; assay type: biochemical
Chain of JAK1 (P23458 whole entry): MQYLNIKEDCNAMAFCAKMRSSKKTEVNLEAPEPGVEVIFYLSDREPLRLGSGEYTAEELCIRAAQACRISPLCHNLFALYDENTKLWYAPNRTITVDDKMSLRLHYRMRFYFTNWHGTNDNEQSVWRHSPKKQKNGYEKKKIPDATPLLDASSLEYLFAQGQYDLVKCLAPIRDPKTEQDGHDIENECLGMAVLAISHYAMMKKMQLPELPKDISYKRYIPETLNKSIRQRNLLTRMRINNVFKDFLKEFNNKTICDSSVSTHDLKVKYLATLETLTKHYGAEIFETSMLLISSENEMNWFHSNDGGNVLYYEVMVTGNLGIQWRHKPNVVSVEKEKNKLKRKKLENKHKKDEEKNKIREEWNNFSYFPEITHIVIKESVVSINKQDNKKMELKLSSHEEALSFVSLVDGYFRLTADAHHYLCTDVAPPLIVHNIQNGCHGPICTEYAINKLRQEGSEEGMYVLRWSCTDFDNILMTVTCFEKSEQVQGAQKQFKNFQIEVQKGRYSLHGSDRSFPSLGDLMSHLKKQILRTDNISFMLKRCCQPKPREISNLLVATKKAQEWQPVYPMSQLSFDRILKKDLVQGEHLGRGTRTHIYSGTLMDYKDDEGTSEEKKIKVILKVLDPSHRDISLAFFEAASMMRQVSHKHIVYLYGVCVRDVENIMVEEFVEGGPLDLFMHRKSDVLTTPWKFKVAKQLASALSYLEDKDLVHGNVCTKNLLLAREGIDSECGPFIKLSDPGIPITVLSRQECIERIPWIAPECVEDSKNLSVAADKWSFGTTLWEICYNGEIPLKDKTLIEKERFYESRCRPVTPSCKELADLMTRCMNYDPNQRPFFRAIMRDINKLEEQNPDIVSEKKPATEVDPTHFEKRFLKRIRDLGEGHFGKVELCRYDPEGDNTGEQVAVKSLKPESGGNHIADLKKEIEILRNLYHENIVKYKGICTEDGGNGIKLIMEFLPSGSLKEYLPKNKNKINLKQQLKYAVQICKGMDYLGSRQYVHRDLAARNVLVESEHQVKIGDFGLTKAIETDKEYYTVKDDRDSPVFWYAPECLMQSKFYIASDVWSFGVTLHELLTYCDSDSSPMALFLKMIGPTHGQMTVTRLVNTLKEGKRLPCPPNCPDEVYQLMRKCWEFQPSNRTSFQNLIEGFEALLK

[17] = target: PKC-ZETA (Homo sapiens, UniProt Q05513); experiment: kinase panel; assay type: biochemical
[18] = target: TIE2 (Homo sapiens, UniProt Q02763); experiment: kinase panel; assay type: biochemical
[19] = target: PLK1 (Homo sapiens, UniProt P53350); experiment: kinase panel; assay type: biochemical
[20] = target: NEK3 (Homo sapiens, UniProt P51956); experiment: kinase panel; assay type: biochemical
[21] = target: TNK2 (Homo sapiens, UniProt Q07912); experiment: kinase panel; assay type: biochemical
[22] = target: TRKA (Homo sapiens, UniProt P04629); experiment: kinase panel; assay type: biochemical
[23] = target: FES (Homo sapiens, UniProt P07332); experiment: kinase panel; assay type: biochemical
[24] = target: CDK5-P25 (Homo sapiens, UniProt Q00535); experiment: kinase panel; assay type: biochemical
[25] = target: LOK (Homo sapiens, UniProt O94804); experiment: kinase panel; assay type: biochemical
[26] = target: LRRK2-G2019S (Homo sapiens, UniProt Q5S007, G2019S); experiment: kinase panel; assay type: biochemical
[27] = target: TXK (Homo sapiens, UniProt P42681); experiment: kinase panel; assay type: biochemical
[28] = target: TYRO3 (Homo sapiens, UniProt Q06418); experiment: kinase panel; assay type: biochemical
Chain of TYRO3 (Q06418 41-890): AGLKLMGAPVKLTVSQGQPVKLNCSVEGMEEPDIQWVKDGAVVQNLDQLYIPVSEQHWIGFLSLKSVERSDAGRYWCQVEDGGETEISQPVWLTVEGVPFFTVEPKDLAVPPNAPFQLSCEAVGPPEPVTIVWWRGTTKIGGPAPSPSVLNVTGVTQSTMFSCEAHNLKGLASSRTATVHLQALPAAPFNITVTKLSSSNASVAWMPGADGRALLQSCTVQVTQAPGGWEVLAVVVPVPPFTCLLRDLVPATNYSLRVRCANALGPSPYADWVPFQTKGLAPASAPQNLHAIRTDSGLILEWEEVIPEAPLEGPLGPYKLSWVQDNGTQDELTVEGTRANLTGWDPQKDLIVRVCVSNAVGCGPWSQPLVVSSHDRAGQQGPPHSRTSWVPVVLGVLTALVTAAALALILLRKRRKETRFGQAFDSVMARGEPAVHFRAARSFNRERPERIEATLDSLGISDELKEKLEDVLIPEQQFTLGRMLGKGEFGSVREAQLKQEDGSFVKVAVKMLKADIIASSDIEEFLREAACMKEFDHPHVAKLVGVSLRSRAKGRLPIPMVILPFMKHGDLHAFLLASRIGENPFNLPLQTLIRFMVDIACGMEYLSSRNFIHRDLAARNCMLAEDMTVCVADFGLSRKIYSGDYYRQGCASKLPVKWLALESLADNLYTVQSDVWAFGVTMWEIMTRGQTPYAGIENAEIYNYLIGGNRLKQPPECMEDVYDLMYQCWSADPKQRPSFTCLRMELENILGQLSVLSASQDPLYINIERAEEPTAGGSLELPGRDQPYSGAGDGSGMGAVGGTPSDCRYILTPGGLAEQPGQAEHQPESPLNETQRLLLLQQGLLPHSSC

[29] = target: PAK2 (Homo sapiens, UniProt Q13177); experiment: kinase panel; assay type: biochemical
[30] = target: MAP4K4 (Homo sapiens, UniProt O95819); experiment: kinase panel; assay type: biochemical
[31] = target: ZAP70 (Homo sapiens, UniProt P43403); experiment: kinase panel; assay type: biochemical
[32] = target: Adenosine 3 receptor (Homo sapiens, UniProt P0DMS8); experiment: Adenosine 3 receptor binding assay
Chain of Adenosine 3 receptor (P0DMS8 whole entry): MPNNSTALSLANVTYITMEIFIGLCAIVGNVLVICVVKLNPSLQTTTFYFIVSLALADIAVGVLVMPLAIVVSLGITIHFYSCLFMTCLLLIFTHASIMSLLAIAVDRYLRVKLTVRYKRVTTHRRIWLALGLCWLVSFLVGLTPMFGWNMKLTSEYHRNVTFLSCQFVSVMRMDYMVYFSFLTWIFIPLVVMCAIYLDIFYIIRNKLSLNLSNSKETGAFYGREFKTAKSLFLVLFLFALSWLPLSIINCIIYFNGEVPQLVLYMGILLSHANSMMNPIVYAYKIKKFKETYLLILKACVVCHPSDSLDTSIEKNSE

[33] = target: T1, Alpha1A adrenergic (Homo sapiens, UniProt P35348); experiment: Alpha1A adrenergic calcium flux assay; assay type: cell-based
T1 sequence (P35348 whole entry): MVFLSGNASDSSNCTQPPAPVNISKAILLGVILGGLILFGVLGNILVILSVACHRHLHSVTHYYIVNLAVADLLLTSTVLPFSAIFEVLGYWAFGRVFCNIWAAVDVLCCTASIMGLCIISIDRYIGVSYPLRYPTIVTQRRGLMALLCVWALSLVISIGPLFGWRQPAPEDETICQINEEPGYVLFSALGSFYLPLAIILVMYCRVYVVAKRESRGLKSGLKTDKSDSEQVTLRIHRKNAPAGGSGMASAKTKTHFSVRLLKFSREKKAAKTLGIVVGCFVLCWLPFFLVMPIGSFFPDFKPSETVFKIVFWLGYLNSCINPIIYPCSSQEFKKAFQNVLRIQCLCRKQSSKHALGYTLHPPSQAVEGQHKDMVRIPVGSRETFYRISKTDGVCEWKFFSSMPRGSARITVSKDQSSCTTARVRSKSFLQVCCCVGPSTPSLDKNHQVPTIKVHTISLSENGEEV

[34] = target: T1, Alpha1A adrenergic; experiment: Alpha1A adrenergic calcium flux assay; assay type: cell-based; remark: listed apart in the source
[35] = target: Beta 1 adrenergic receptor (Homo sapiens, UniProt P08588); experiment: Beta 1 adrenergic receptor assay; assay type: binding
[36] = target: Dopamine D2 receptor (Homo sapiens, UniProt P14416); experiment: Dopamine D2 receptor assay; assay type: binding
[37] = target: Histamine H1 receptor (Homo sapiens, UniProt P35367); experiment: Histamine H1 receptor assay; assay type: binding
[38] = target: PPARgamma Receptor (Homo sapiens, UniProt P37231); experiment: PPARgamma Receptor agonist assay; assay type: cell-based
[39] = target: Phosphodiesterase 4D (Homo sapiens, UniProt Q08499); experiment: Phosphodiesterase 4D assay; assay type: biochemical
Chain of Phosphodiesterase 4D (Q08499 whole entry): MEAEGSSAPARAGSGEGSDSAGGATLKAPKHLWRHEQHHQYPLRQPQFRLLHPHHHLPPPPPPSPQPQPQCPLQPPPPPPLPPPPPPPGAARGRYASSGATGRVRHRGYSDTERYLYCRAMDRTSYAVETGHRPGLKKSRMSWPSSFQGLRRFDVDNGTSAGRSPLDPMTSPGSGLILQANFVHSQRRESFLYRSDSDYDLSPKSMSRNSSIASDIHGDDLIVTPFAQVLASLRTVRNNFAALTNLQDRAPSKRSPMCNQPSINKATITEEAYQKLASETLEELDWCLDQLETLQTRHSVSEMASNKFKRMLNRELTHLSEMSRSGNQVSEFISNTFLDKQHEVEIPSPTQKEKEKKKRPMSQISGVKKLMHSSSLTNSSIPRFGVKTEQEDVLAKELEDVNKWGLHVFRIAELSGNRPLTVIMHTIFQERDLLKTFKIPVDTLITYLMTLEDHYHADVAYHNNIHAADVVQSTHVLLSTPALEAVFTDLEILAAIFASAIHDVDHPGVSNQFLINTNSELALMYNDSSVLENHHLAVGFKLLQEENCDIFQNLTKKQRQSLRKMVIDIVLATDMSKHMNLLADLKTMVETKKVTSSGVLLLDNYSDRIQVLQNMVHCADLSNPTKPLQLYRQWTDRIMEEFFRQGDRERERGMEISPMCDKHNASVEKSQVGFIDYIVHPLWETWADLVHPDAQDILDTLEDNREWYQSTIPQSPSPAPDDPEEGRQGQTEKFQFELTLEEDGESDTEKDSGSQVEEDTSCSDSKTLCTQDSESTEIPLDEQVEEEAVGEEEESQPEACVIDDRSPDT

[40] = target: Progesterone Receptor (Homo sapiens, UniProt P06401); experiment: Progesterone Receptor agonist assay; assay type: cell-based
[41] = system: H1975 cells; experiment: Proliferation assay; assay type: cell-based
Summary of the method: (§1)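 Cells were maintained in 10% FBS/RPMI with penicillin/streptomycin and plated at 500 cells/well in 10% FBS RPMI. Serially diluted test compound was pin-transferred. Viability was read after 3 days by CellTiter-Glo luminescence and normalized to 0.1% DMSO-treated cells and empty wells. EC50 was obtained by non-linear regression curve fitting.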

[42] = system: H3255 cells; experiment: Proliferation assay; assay type: cell-based
Summary of the method: as §1

inhibition at 1 µM [1]: 0%
inhibition at 1 µM [2]: 0%
inhibition at 1 µM [3]: 0%
inhibition at 1 µM [4]: 0%
inhibition at 1 µM [5]: 0%
inhibition at 1 µM [6]: 0%
inhibition at 1 µM [7]: 0%
inhibition at 1 µM [8]: 1%
inhibition at 1 µM [9]: 2%
inhibition at 1 µM [10]: 0%
inhibition at 1 µM [11]: 0%
inhibition at 1 µM [12]: 0%
inhibition at 1 µM [13]: 1%
inhibition at 1 µM [14]: 0%
inhibition at 1 µM [15]: 0%
inhibition at 1 µM [16]: 0%
inhibition at 1 µM [17]: 0%
inhibition at 1 µM [18]: 0%
inhibition at 1 µM [19]: 7%
inhibition at 1 µM [20]: 0%
inhibition at 1 µM [21]: 2%
inhibition at 1 µM [22]: 0%
inhibition at 1 µM [23]: 2%
inhibition at 1 µM [24]: 0%
inhibition at 1 µM [25]: 1%
inhibition at 1 µM [26]: 0%
inhibition at 1 µM [27]: 0%
inhibition at 1 µM [28]: 0%
inhibition at 1 µM [29]: 0%
inhibition at 1 µM [30]: 2%
inhibition at 1 µM [31]: 1%
pIC50 [32]: < 4.52
pIC50 [33]: < 4.52
pIC50 [34]: < 4.52
pIC50 [35]: < 4.52
pIC50 [36]: < 4.52
pIC50 [37]: < 4.52
pIC50 [38]: < 4.52
pIC50 [39]: < 4.52
pIC50 [40]: < 4.52
pEC50 ([41]; Homo sapiens, NCI-H1975, 72 h, read-out: EC50 Proliferation): < 5.00
pEC50 ([42]; Homo sapiens, NCI-H3255, 72 h, read-out: EC50 Proliferation): < 5.00
SMILES: O=C(Nc1nccs1)C(c1cc(F)ccc1O)N1Cc2ccccc2C1=O (centres unmarked) [EAI045, 2-(5-fluoro-2-hydroxyphenyl)-2-(1-oxo-2,3-dihydro-1H-isoindol-2-yl)-N-(1,3-thiazol-2-yl)acetamide]
anti-proliferative effect ([41]; H1975, concentrations as high as 10 μM): no anti-proliferative effect
anti-proliferative effect ([42]; H3255, concentrations as high as 10 μM): no anti-proliferative effect
